Inhibition data for 10 compounds are collected here from ChEMBL document CHEMBL1152848, “Penetratin and derivatives acting as antifungal agents” (2009).

Peptide text beside a SMILES is read from it.

What all share (assay type): functional
Test [1] has as its system Candida albicans. Description: Antifungal activity against Candida albicans ATCC 10231 assessed as growth inhibition at 50 uM after 24 hrs. The note with it: ATCC 10231, 24 h. An outline of the steps:
(§1)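 Percent growth inhibition in 96-well microdilution, RPMI-1640. Peptide stocks in DMSO (≤2%), diluted to final 200–12.5 µM. Inoculum adjusted to 1-5 × 10^3 CFU/ml, grown beforehand on Sabouraud–chloramphenicol agar 48 h at 30 °C. Compound-free growth control with matching DMSO, plus sterility control. Incubated 24 h at 35 °C in a moist dark chamber, then read by microplate reader. Amphotericin B as 100% inhibition reference. Duplicates.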

In test [2] the test system is Candida albicans. The test is described as follows: Antifungal activity against Candida albicans ATCC 10231 assessed as growth inhibition at 100 uM after 24 hrs. The conditions noted are these: ATCC 10231, 24 h. In short, it runs like this: as §1
Test [3] has as its system Cryptococcus neoformans. Description: Antifungal activity against Cryptococcus neoformans ATCC 32264 assessed as growth inhibition at 200 uM after 48 hrs. The note with it: ATCC 32264, 48 h. An outline of the steps:
(§2)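 Percent growth inhibition by broth microdilution in RPMI-1640. Peptides were dissolved in DMSO (≤2%) and diluted to final 200–12.5 µM. Inoculum 1-5 × 10^3 CFU/ml, cells maintained on Sabouraud agar. Growth control (medium, inoculum, same DMSO, no compound) and sterility control per strain. Plates held 48 h at 35 °C, moist and dark, then read by microplate reader. Amphotericin B positive control. Duplicate tests.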

The subject of test [4] is Candida albicans. Description: Antifungal activity against Candida albicans ATCC 10231 assessed as growth inhibition at 200 uM after 24 hrs. The conditions noted are these: ATCC 10231, 24 h. In short, it runs like this:
as §1

For test [5], the system named is Cryptococcus neoformans. The test is described as follows: Antifungal activity against Cryptococcus neoformans ATCC 32264 assessed as growth inhibition at 100 uM after 48 hrs. The note with it: ATCC 32264, 48 h. An outline of the steps: as §2
Test [6] has as its system Candida albicans. Description: Antifungal activity against Candida albicans ATCC 10231 assessed as growth inhibition at 12.5 uM after 24 hrs. The conditions noted are these: ATCC 10231, 24 h. In short, it runs like this: as §1
In test [7] the test system is Cryptococcus neoformans. Description: Antifungal activity against Cryptococcus neoformans ATCC 32264 assessed as growth inhibition at 50 uM after 48 hrs. The note with it: ATCC 32264, 48 h. In short, it runs like this:
as §2

Test [8] deals with Cryptococcus neoformans. Description: Antifungal activity against Cryptococcus neoformans ATCC 32264 assessed as growth inhibition at 12.5 uM after 48 hrs. The conditions noted are these: ATCC 32264, 48 h. In short, it runs like this: as §2
Test [9] relates to Cryptococcus neoformans. The test is described as follows: Antifungal activity against Cryptococcus neoformans ATCC 32264 assessed as growth inhibition at 25 uM after 48 hrs. The note with it: ATCC 32264, 48 h. An outline of the steps: as §2
In test [10] the test system is Candida albicans. Description: Antifungal activity against Candida albicans ATCC 10231 assessed as growth inhibition at 25 uM after 24 hrs. The note with it: ATCC 10231, 24 h. In short, it runs like this:
as §1

As usually defined, the inhibition is the percentage by which the read-out fell short of the control. Consider H-RKWRRKWKK-NH2, for which the figures for the inhibition at 50 µM in test [1] and in test [7] were 58% and 14%, respectively. Besides, the inhibition at 100 µM worked out at 76% in test [2] and 68% in test [5]. Besides, the results for the inhibition at 200 µM in test [3] and in [4] were 99% and 100%, respectively. For the same compound, the results for the inhibition at 12.5 µM in test [6] and in test [8] were 15% and 0%, respectively. In addition, the inhibition at 25 µM stood at 16% in test [9] and 40% in test [10].

H-WKQKNIKWRFRQKMIR-NH2: the inhibition at 50 µM in [1] stood at 0%; in test [7] it was 36%. Besides, the inhibition at 100 µM in [2] is 52%; in test [5], 92%. Also, the inhibition at 200 µM in test [3] was 96%; in test [4], 60%. Further, the inhibition at 12.5 µM in test [6] and in test [8] was 0% each time. The inhibition at 25 µM in [9] is 28%; in test [10], 0%.

As for H-RKRRKKK-NH2, the inhibition at 50 µM in test [1] turned out to be 0%; in test [7], 19%. In addition, the values for the inhibition at 100 µM in test [2] and in test [5] were 12% and 14%, respectively. Moreover, the figures for the inhibition at 200 µM in test [3] and in test [4] were 60% and 43%, respectively. The inhibition at 12.5 µM in test [6] and in test [8] was 0% in each case. Also, the inhibition at 25 µM in [9] is 10%; in [10], 0%.

As to `CC(=O)N1CCN(c2ccc(OCC3COC(Cn4ccnc4)(c4ccc(Cl)cc4Cl)O3)cc2)CC1` (stereo not given) [KETOCONAZOLE], the inhibition at 50 µM in test [1] and in test [7] was 100% each time. In addition, the inhibition at 100 µM in [2] and in test [5] was 100% each time. In addition, the inhibition at 200 µM in test [3] and in [4] was 100% in each case. Moreover, the inhibition at 12.5 µM in test [6] and in [8] was 100% each time. For the same compound, the inhibition at 25 µM in test [9] and in test [10] was 100% in each case.

With H-RKFRRKFKK-NH2, the results for the inhibition at 50 µM in [1] and in [7] were 33% and 13%, respectively. For the same compound, the inhibition at 100 µM worked out at 44% in [2] and 11% in test [5]. Also, the inhibition at 200 µM in test [3] was determined as 73%; in test [4], 61%. Also, the inhibition at 12.5 µM in test [6] and in test [8] was 0% in each case. Also, the inhibition at 25 µM is 9% in test [9] and 23% in [10].

`CC[C@H](C)[C@H](NC(=O)[C@H](CCCCN)NC(=O)[C@@H](NC(=O)[C@H](CCC(N)=O)NC(=O)[C@@H](N)CCCNC(=N)N)[C@@H](C)CC)C(=O)N[C@@H](Cc1c[nH]c2ccccc12)C(=O)N[C@@H](Cc1ccccc1)C(=O)N[C@@H](CCC(N)=O)C(=O)N[C@@H](CC(N)=O)C(=O)N[C@@H](CCCNC(=N)N)C(=O)N[C@@H](CCCNC(=N)N)C(=O)N[C@@H](CCSC)C(=O)N[C@@H](CCCCN)C(=O)N[C@@H](Cc1c[nH]c2ccccc12)C(=O)N[C@@H](CCCCN)C(=O)N[C@@H](CCCCN)C(N)=O` [PENETRATIN]: the inhibition at 50 µM was 95% in test [1] and 100% in [7]. Moreover, the inhibition at 100 µM in test [2] and in [5] was 100% throughout. In addition, the inhibition at 200 µM in test [3] and in test [4] was 100% in each case. Further, the inhibition at 12.5 µM in [6] stood at 4%; in [8] it was 90%. Moreover, the inhibition at 25 µM in test [9] was determined as 100%; in test [10] it was 91%.

Regarding `C[C@@H]1[C@H](O)[C@@H](C)/C=C/C=C/C=C/C=C/C=C/C=C/C=C/[C@H](O[C@@H]2O[C@H](C)[C@@H](O)[C@H](N)[C@@H]2O)C[C@@H]2O[C@](O)(C[C@@H](O)C[C@@H](O)[C@H](O)CC[C@@H](O)C[C@@H](O)CC(=O)O[C@H]1C)C[C@H](O)[C@H]2C(=O)O` [AMPHOTERICIN B], the inhibition at 50 µM in [1] and in [7] was 100% each time. The inhibition at 100 µM in [2] and in test [5] was 100% each time. The inhibition at 200 µM in test [3] and in [4] was 100% in each case. For the same compound, the inhibition at 12.5 µM in test [6] and in test [8] was 100% throughout. Further, the inhibition at 25 µM in test [9] and in test [10] was 100% each time.

Turning to `N=C(N)NCCC[C@H](N)C(=O)N[C@@H](CCC(N)=O)C(=O)N[C@@H](CCCCN)C(=O)N[C@@H](CCCCN)C(N)=O` (H-RQKK-NH2), the figures for the inhibition at 50 µM in test [1] and in [7] were 0% and 92%, respectively. Moreover, the inhibition at 100 µM was found to be 0% in [2] and 100% in test [5]. In addition, the inhibition at 200 µM was 100% in test [3] and 6% in [4]. The inhibition at 12.5 µM in test [6] was determined as 0%; in test [8], 32%. The inhibition at 25 µM in test [9] stood at 62%; in test [10], 0%.

In the case of `NCCCC[C@H](NC(=O)[C@H](CCCCN)NC(=O)[C@H](Cc1c[nH]c2ccccc12)NC(=O)[C@@H](N)CCCCN)C(N)=O` (H-KWKK-NH2), the inhibition at 50 µM in test [1] and in test [7] was 0% in each case. In addition, the values for the inhibition at 100 µM in test [2] and in [5] were 2% and 0%, respectively. The inhibition at 200 µM in test [3] stood at 0%; in test [4] it was 9%. In addition, the inhibition at 12.5 µM in test [6] and in test [8] was 0% throughout. Besides, the inhibition at 25 µM in test [9] and in test [10] was 0% each time.

Consider H-RKRRKWKK-NH2, for which the inhibition at 50 µM amounted to 0% in test [1] and 11% in test [7]. Moreover, the inhibition at 100 µM in [2] is 13%; in test [5] it was 33%. For the same compound, the results for the inhibition at 200 µM in test [3] and in [4] were 100% and 29%, respectively. In addition, the inhibition at 12.5 µM in test [6] and in [8] was 0% in each case. The inhibition at 25 µM in test [9] came to 6%; in test [10], 0%.
